Test results from ChEMBL document CHEMBL1811802, “Synthesis and significant cytostatic activity of 7-hetaryl-7-deazaadenosines” (J Med Chem, 2011).

Key:
[1] = Inhibition of RNA polymerase 2 in human HeLaScribe nuclear extracts after 1 hr
How it was run: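 HeLaScribe nuclear extract transcription with CMV(+) template DNA, 3 mM MgCl2, 400 μM CTP/GTP/UTP, 25 μM [33P]ATP. Inhibitor preincubated 5 min at 30 °C, then 1 h at 30 °C. Products run on 6% urea–polyacrylamide gel; full-length transcript quantified; IC50 is 50% product decrease.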

[2] = test system: DU-145; assay: Cytostatic activity against human DU145 cells after 5 days by SRB assay; assay type: functional; conditions: DU-145, 120 h
How it was run: (§1)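 Cells seeded per line density, overnight at 37 °C; day-zero plate TCA-fixed. 5-fold serial dilutions added, 5-day incubation; TCA fixation, 0.057% SRB in 1% acetic acid 30 min, dye dissolved in 10 mM Tris pH 10.5, A500. Growth relative to day-zero and untreated; GIC50 from sigmoidal dose–response fit; mean of two independent experiments.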

[3] = test system: SK-OV-3; assay: Cytotoxicity against human SKOV3 cells after 3 days by MTT assay; assay type: functional, cell-based; conditions: SK-OV-3, 72 h
[4] = test system: MAT-Ly-Lu; assay: Cytotoxicity against rat MAT-LyLu cells after 3 days by MTT assay; assay type: functional, cell-based; conditions: 72 h
[5] = test system: L1210; assay: Cytotoxicity against mouse L1210 cells after 3 days by MTT assay; assay type: functional, cell-based; conditions: L1210, 72 h
[6] = test system: MT4; assay: Cytostatic activity against human MT4 cells after 5 days by SRB assay; assay type: functional; conditions: MT4, 120 h
[7] = test system: PC-3; assay: Cytostatic activity against human PC3 cells after 5 days by SRB assay; assay type: functional; conditions: PC-3, 120 h; how it was run: as §1
[8] = test system: BV-173; assay: Cytotoxicity against human BV173 cells after 3 days by MTT assay; assay type: functional, cell-based; conditions: BV-173, 72 h
[9] = test system: HeLa; assay: Cytotoxicity against human HeLa cells after 3 days by MTT assay; assay type: functional, cell-based; conditions: 72 h
[10] = test system: SK-N-AS; assay: Cytotoxicity against human SK-N-AS cells after 3 days by MTT assay; assay type: functional, cell-based; conditions: 72 h
[11] = test system: C6; assay: Cytotoxicity against rat C6 cells after 3 days by MTT assay; assay type: functional, cell-based; conditions: C6, 72 h
[12] = test system: HCT-116; assay: Cytostatic activity against human HCT116 cells after 5 days by SRB assay; assay type: functional; conditions: HCT-116, 120 h; how it was run: as §1
[13] = test system: LNCaP; assay: Cytotoxicity against human LNCAP cells after 3 days by MTT assay; assay type: functional, cell-based; conditions: 72 h
[14] = test system: MCF7; assay: Cytotoxicity against human MCF7 cells after 3 days by MTT assay; assay type: functional, cell-based; conditions: MCF7, 72 h
[15] = Cytotoxicity against mouse P388D1 cells after 3 days by MTT assay; assay type: functional, cell-based; conditions: P388D1, 72 h
[16] = test system: MDA-MB-231; assay: Cytotoxicity against human MDA-MB-231 cells after 3 days by MTT assay; assay type: functional, cell-based; conditions: MDA-MB-231, 72 h
[17] = test system: K562; assay: Cytotoxicity against human K562 cells after 3 days by MTT assay; assay type: functional, cell-based; conditions: K562, 72 h
[18] = test system: BJ; assay: Cytotoxicity against human BJ cells after 3 days by MTT assay; assay type: cell-based; conditions: 72 h
[19] = Cytotoxicity against human NCI-H146 cells after 3 days by MTT assay; assay type: functional, cell-based; conditions: NCI-H146, 72 h
[20] = test system: CT26; assay: Cytotoxicity against mouse CT26 cells after 3 days by MTT assay; assay type: functional, cell-based; conditions: CT26, 72 h
[21] = test system: EL4; assay: Cytotoxicity against mouse EL4 cells after 3 days by MTT assay; assay type: functional, cell-based; conditions: EL4, 72 h
[22] = Cytotoxicity against human U87MG cells after 3 days by MTT assay; assay type: functional, cell-based, U-87MG ATCC; conditions: U-87 MG, 72 h
[23] = Cytotoxicity against human HeLaS3 cells after 3 days by XTT assay; assay type: functional, cell-based; conditions: HeLa S3, 72 h
How it was run: (§2)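 Suspension-grown cell lines, 3-day compound incubation; viability read by XTT metabolic assay; IC50 averaged from four independent experiments.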

[24] = Cytostatic activity against human Hs578 cells after 5 days by SRB assay; assay type: functional; conditions: Hs578, 120 h; how it was run: as §1
[25] = test system: BT-549; assay: Cytostatic activity against human BT549 cells after 5 days by SRB assay; assay type: functional; conditions: BT-549, 120 h; how it was run: as §1
[26] = Cytotoxicity against human CEM-DNR-bulk cells after 3 days by MTT assay; assay type: functional, cell-based; conditions: 72 h
[27] = test system: PC-3; assay: Cytotoxicity against human PC3 cells after 3 days by MTT assay; assay type: functional, cell-based; conditions: PC-3, 72 h
[28] = test system: HT-29; assay: Cytotoxicity against human HT-29 cells after 3 days by MTT assay; assay type: functional, cell-based; conditions: HT-29, 72 h
[29] = test system: CCRF-CEM; assay: Cytotoxicity against human CCRF-CEM cells after 3 days by XTT assay; assay type: functional, cell-based; conditions: 72 h; how it was run: as §2
[30] = test system: BT-549; assay: Cytotoxicity against human BT549 cells after 3 days by MTT assay; assay type: functional, cell-based; conditions: BT-549, 72 h
[31] = test system: NCI-H23; assay: Cytostatic activity against human NCI-H23 cells after 5 days by SRB assay; assay type: functional; conditions: NCI-H23, 120 h; how it was run: as §1
[32] = test system: HCT-116; assay: Cytotoxicity against human HCT116 cells after 3 days by MTT assay; assay type: functional, cell-based; conditions: HCT-116, 72 h
[33] = test system: HL-60; assay: Cytotoxicity against human HL60 cells after 3 days by XTT assay; assay type: functional, cell-based; conditions: HL-60, 72 h; how it was run: as §2
[34] = molecular target: Adenosine kinase (Homo sapiens, UniProt P55263); assay: Inhibition of human ADK using [3H]-adenosine by scintillation counting
Sequence of Adenosine kinase (P55263 whole entry): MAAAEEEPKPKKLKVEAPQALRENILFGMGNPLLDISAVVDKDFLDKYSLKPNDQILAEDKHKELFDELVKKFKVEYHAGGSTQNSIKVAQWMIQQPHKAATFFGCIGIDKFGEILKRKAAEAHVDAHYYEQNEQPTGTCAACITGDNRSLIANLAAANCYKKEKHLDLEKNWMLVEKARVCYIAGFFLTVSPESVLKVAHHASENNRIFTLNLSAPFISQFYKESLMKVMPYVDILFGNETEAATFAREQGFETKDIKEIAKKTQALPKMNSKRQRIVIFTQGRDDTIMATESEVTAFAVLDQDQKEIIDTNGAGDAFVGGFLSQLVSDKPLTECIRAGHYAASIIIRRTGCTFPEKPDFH

[35] = test system: A549; assay: Cytostatic activity against human A549 cells after 5 days by SRB assay; assay type: functional; conditions: A549, 120 h; how it was run: as §1
[36] = test system: SK-MEL-2; assay: Cytotoxicity against human SK-MEL-2 cells after 3 days by MTT assay; assay type: functional, cell-based; conditions: SK-MEL-2, 72 h
[37] = test system: HPAC; assay: Cytotoxicity against human HPAC cells after 3 days by MTT assay; assay type: functional, cell-based; conditions: 72 h
[38] = test system: K562; assay: Cytotoxicity against human paclitaxel resistant K562 cells after 3 days by MTT assay; assay type: functional, cell-based; conditions: K562, 72 h
[39] = Cytotoxicity against human MES-SA cells after 3 days by MTT assay; assay type: functional, cell-based; conditions: 72 h

CC[C@H](C)[C@@H]1NC(=O)CNC(=O)[C@@H]2Cc3c([nH]c4cc(O)ccc34)[S+]([O-])C[C@@H](NC(=O)CNC1=O)C(=O)N[C@@H](CC(N)=O)C(=O)N1C[C@H](O)C[C@H]1C(=O)N[C@@H]([C@@H](C)[C@@H](O)CO)C(=O)N2 (stereo partly drawn) [alpha-Amanitin]
IC50 [1]: 2.2 ng/mL

Nc1ncnc2c1c(-c1ccoc1)cn2[C@@H]1O[C@H](CO)[C@@H](O)[C@H]1O
GI50 [2]: 330 nM | IC50 [3]: > 10000 nM | IC50 [4]: 1860 nM | IC50 [5]: 445 nM | GI50 [6]: 170 nM | GI50 [7]: 418 nM | IC50 [8]: 68 nM | IC50 [9]: 350 nM | IC50 [10]: > 10000 nM | IC50 [11]: > 10000 nM | GI50 [12]: 15 nM | IC50 [13]: 112 nM | IC50 [14]: 9740 nM | IC50 [15]: 139 nM | IC50 [16]: 126 nM | IC50 [17]: 200 nM | IC50 [18]: > 10000 nM | IC50 [19]: > 10000 nM | IC50 [20]: 1670 nM | IC50 [21]: > 10000 nM | IC50 [22]: > 10000 nM | IC50 [23]: 20 nM | GI50 [24]: 21 nM | GI50 [25]: 28 nM | IC50 [26]: 364 nM | IC50 [27]: > 10000 nM | IC50 [28]: 394 nM | IC50 [29]: 70 nM | IC50 [30]: 452 nM | GI50 [31]: 198 nM | IC50 [32]: 425 nM | IC50 [33]: 9060 nM | IC50 [34]: > 5000 nM | GI50 [35]: 34 nM | IC50 [36]: > 10000 nM | IC50 [37]: 133 nM | IC50 [38]: 147 nM | IC50 [39]: 1330 nM

Nc1nc(Cl)nc2c1ncn2[C@H]1C[C@H](O)[C@@H](CO)O1 [CLADRIBINE]
IC50 [3]: > 10000 nM | IC50 [5]: 393 nM | IC50 [8]: 0.8 nM | IC50 [9]: > 10000 nM | IC50 [10]: > 10000 nM | IC50 [11]: 9070 nM | IC50 [13]: > 10000 nM | IC50 [14]: 2350 nM | IC50 [15]: 285 nM | IC50 [16]: > 10000 nM | IC50 [17]: 7690 nM | IC50 [18]: > 10000 nM | IC50 [19]: > 10000 nM | IC50 [20]: 131 nM | IC50 [21]: 848 nM | IC50 [22]: > 10000 nM | IC50 [26]: 352 nM | IC50 [27]: 8280 nM | IC50 [28]: 9440 nM | IC50 [30]: 123 nM | IC50 [32]: 9430 nM | IC50 [36]: > 10000 nM | IC50 [37]: 9320 nM | IC50 [38]: 170 nM | IC50 [39]: 165 nM

Nc1ncnc2c1c(-c1cccs1)cn2[C@@H]1O[C@H](COP(=O)(O)OP(=O)(O)OP(=O)(O)O)[C@@H](O)[C@H]1O
IC50 ([1]; read-out: IC50): 54000 nM
